# INS-1E ATP HTS: protection of INS-1E cells from cytokine death, primary screen, ATP luminescence, single point; INS-1E cytokine-induced death, 48 h; normalised: neutral wells 0, positive control 100; AID 488910, 2010; hit rate 0.1% among 20,000; protection from cytokine-induced ATP loss, % at 10 µM;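 active means mean replicate protection from cytokine-induced ATP loss at least 50% and at least 75% of replicates each reaching 50%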
#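 Assay system: INS-1E rat insulinoma cells. Amount: 8000 cells per well. Medium: phenol-red-free RPMI with 5% fetal bovine serum. Reagent: IL-1β, TNF-α and IFN-γ cytokine mix. Doses: one compound concentration, pin transfer. Schedule: 48 h co-treatment, 10 min post-lysis read. Detection: CellTiter-Glo luminescence measuring cellular ATP.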
# T cruzi intra: inhibitors of intracellular Trypanosoma cruzi, primary screen, cell-based, plate reader, single point, set 2. intracellular Trypanosoma cruzi in host cells. AID 651903, 2012. activity score (inhibition), % at 5.01 µM. hit rate 4.9% among 22,000; in the data active means activity score above about 55%;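 further: parasites and compound incubated about four days before reading; 0% = median of neutral control wells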
# A1 apoptosis 2: A1 inhibitors via caspase activation, primary screen, cell-based, luminescence, HTS, two replicates; MEF A1-2A-BIM cells, caspase-Glo luminescence, 3 h; percent of clofoctol response, DMSO zero; caspase activation, % (concentration not given with the values); 24,000 tested, under 10 active; in the data active means caspase activation above about 5.9%
#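 Test system – A1-2A-BIM-expressing MEF cells · Input – 2500 cells/well · Medium – RPMI-1640 growth medium with 10% FBS · Compound dosing – 50 nL pinned compound · Timing – 3 h compound exposure at 37 °C · Technique – Caspase-Glo luminescence (DEVD substrate) · Evaluation – Caspase-3/7 activity from luminescence increase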
# The depositor's hits bear a star; nt = no result shown. Shown is part of a subset that was picked to be rich in hits.
SMILES,INS-1E ATP HTS,T cruzi intra,A1 apoptosis 2
COc1ccc(S(=O)(=O)Nc2ccc3c(c2)CC(=O)N([C@@H](C)CO)C[C@@H](C)[C@@H](CN(C)Cc2ccc(-c4ccccc4)cc2)O3)cc1,-32,64*,0
C[C@H]1CN([C@@H](C)CO)C(=O)Cc2cc(NS(=O)(=O)c3ccc(Cl)cc3)ccc2O[C@H]1CN(C)Cc1ccc(Cl)c(Cl)c1,-25,29,-1
C[C@H](CO)N1C[C@H](C)[C@@H](CN(C)Cc2ccc3c(c2)OCO3)Oc2c(NC(=O)CCCCCC(=O)Nc3ccccc3N)cccc2C1=O,12,73*,0
C[C@@H]1CN([C@H](C)CO)C(=O)Cc2cc(NC(=O)Cc3cn(C)c4ccccc34)ccc2O[C@H]1CN(C)Cc1ccc(C(F)(F)F)cc1,3,63*,0
COc1ccc(C#Cc2ccc3c(c2)[C@]2(C(=O)N3)[C@H](c3ccc(O)cc3)N3[C@H](c4ccccc4)[C@H](c4ccccc4)OC(=O)[C@H]3[C@@H]2C(N)=O)cc1,nt,nt,1
Cc1noc(C)c1S(=O)(=O)N(C)C[C@H]1OCCCC[C@H](C)Oc2ccc(NC(=O)CCCN(C)C)cc2C(=O)N([C@@H](C)CO)C[C@@H]1C,nt,nt,-1
C[C@@H]1CN([C@H](C)CO)C(=O)c2cc(NC(=O)Nc3ccc(C(F)(F)F)cc3)ccc2O[C@H]1CN(C)Cc1ccc(-c2ccccc2)cc1,-68,86*,0
Cc1noc(C)c1S(=O)(=O)N(C)C[C@H]1OCCCC[C@@H](C)Oc2ccc(NC(=O)Nc3ccccc3)cc2C(=O)N([C@H](C)CO)C[C@@H]1C,-4,-1,nt
C[C@@H]1CCCCO[C@H](CN(C)S(C)(=O)=O)[C@@H](C)CN([C@@H](C)CO)C(=O)c2cc(NC(=O)c3ccncc3)ccc2O1,nt,nt,2
C[C@@H]1CN([C@@H](C)CO)C(=O)c2cccc(NC(=O)c3ccncc3)c2O[C@H]1CN(C)C(=O)NC1CCCCC1,17,-26,0
COc1ccc(NC(=O)Nc2ccc3c(c2)C(=O)N([C@H](C)CO)C[C@H](C)[C@H](CN(C)Cc2ccc(Cl)c(Cl)c2)OCCCC[C@H](C)O3)cc1,nt,nt,-2
C[C@H]1CN([C@@H](C)CO)C(=O)Cc2cc(NC(=O)Cc3cn(C)c4ccccc34)ccc2O[C@H]1CN(C)Cc1ccc(-c2ccccc2)cc1,-38,43,-1
C[C@@H]1CN([C@H](C)CO)C(=O)c2cccc(NC(=O)Nc3ccc(F)cc3)c2O[C@H]1CN(C)Cc1ccc(-c2ccccc2)cc1,0,-13,0
Cc1ccc(S(=O)(=O)N(C)C[C@@H]2Oc3c(NS(=O)(=O)c4ccc(Cl)cc4)cccc3C(=O)N([C@H](C)CO)C[C@H]2C)cc1,7,13,1
C[C@@H]1CN([C@H](C)CO)C(=O)Cc2cc(NC(=O)Nc3ccc(F)cc3)ccc2O[C@@H]1CN(C)Cc1ccc(Cl)c(Cl)c1,-14,68*,0
C[C@@H]1CN([C@@H](C)CO)C(=O)c2cccc(NC(=O)c3cnccn3)c2O[C@H]1CN(C)C(=O)Nc1ccccc1,11,-3,-1
C[C@@H]1CN([C@H](C)CO)C(=O)Cc2cc(NS(=O)(=O)c3ccc(Cl)cc3)ccc2O[C@H]1CN(C)Cc1ccc(Oc2ccccc2)cc1,-11,64*,nt
C[C@H]1CN([C@@H](C)CO)C(=O)c2cc(NC(=O)Nc3ccc(C(F)(F)F)cc3)ccc2O[C@@H]1CN(C)Cc1ccc(Cl)c(Cl)c1,-52,11,nt
COc1ccc(S(=O)(=O)N(C)C[C@H]2Oc3c(NC(=O)Nc4ccc(C(F)(F)F)cc4)cccc3C(=O)N([C@@H](C)CO)C[C@@H]2C)cc1,-39,70*,-1
C[C@H]1CN([C@@H](C)CO)C(=O)Cc2cc(NC(=O)C3CCCCC3)ccc2O[C@@H]1CN(C)C(=O)Nc1cccc2ccccc12,27,-17,nt
C[C@@H]1CN([C@H](C)CO)C(=O)Cc2cc(NS(=O)(=O)c3ccc(F)cc3)ccc2O[C@@H]1CN(C)Cc1ccc(Cl)c(Cl)c1,-34,63*,nt
C[C@H]1CN([C@@H](C)CO)C(=O)c2cccc(NC(=O)C3CCCCC3)c2O[C@@H]1CN(C)S(=O)(=O)c1ccccc1,2,5,nt
C[C@@H]1CN([C@@H](C)CO)C(=O)Cc2cc(NC(=O)Nc3cccc4ccccc34)ccc2O[C@@H]1CN(C)Cc1ccc(C(F)(F)F)cc1,-23,91*,0
COc1ccc(NC(=O)Nc2ccc3c(c2)CC(=O)N([C@@H](C)CO)C[C@H](C)[C@H](CN(C)S(=O)(=O)c2ccccc2)O3)cc1,-3,0,2
C[C@@H]1CCCCO[C@H](CN(C)S(=O)(=O)c2ccccc2)[C@H](C)CN([C@H](C)CO)C(=O)c2cc(N(C)C)ccc2O1,nt,nt,-1
SMILES,INS-1E ATP HTS,T cruzi intra,A1 apoptosis 2
C[C@H](CO)N1C[C@H](C)[C@H](CN(C)Cc2ccc(C(F)(F)F)cc2)Oc2ccc(NC(=O)c3ccncc3)cc2CC1=O,-8,38,0
COc1ccc(S(=O)(=O)Nc2ccc3c(c2)CC(=O)N([C@@H](C)CO)C[C@@H](C)[C@@H](CN(C)C(=O)Nc2ccc(C(F)(F)F)cc2)O3)cc1,1,-10,1
C[C@H](CO)N1C[C@H](C)[C@@H](CN(C)CC2CC2)Oc2c(NS(=O)(=O)c3cn(C)cn3)cccc2C1=O,5,-34,0
C[C@H]1CN([C@@H](C)CO)C(=O)c2cccc(NC(=O)c3nc4ccccc4s3)c2O[C@@H]1CN(C)Cc1ccc(C(=O)Nc2ccccc2N)cc1,nt,nt,0
COc1ccc(S(=O)(=O)N(C)C[C@@H]2OCCCC[C@@H](C)Oc3ccc(NC(=O)Nc4ccc(C(F)(F)F)cc4)cc3C(=O)N([C@H](C)CO)C[C@@H]2C)cc1,-11,65*,nt
C[C@@H]1CN([C@@H](C)CO)C(=O)c2cccc(N(C)C)c2O[C@@H]1CN(C)Cc1ccccc1,2,6,0
C[C@H](CO)N1C[C@H](C)[C@@H](CN(C)C(=O)Nc2ccc(C(F)(F)F)cc2)Oc2c(NC(=O)Nc3cccc4ccccc34)cccc2C1=O,-34,52,1
C[C@@H]1CN([C@@H](C)CO)C(=O)c2cccc(NC(=O)Nc3ccc(C(F)(F)F)cc3)c2O[C@@H]1CN(C)C(=O)Nc1cccc2ccccc12,-59,-27,0
C[C@@H]1CN([C@H](C)CO)C(=O)c2cccc(NC(=O)c3ccncc3)c2O[C@H]1CN(C)Cc1ccc(C(F)(F)F)cc1,2,79*,2
C=CCN1C(=O)[C@@]2(O[C@@H](CCO)[C@H]([Si](C)(C)c3ccc(OC)cc3)[C@H]2C)c2cc(I)ccc21,nt,nt,-2
C[C@@H]1CCCCO[C@H](CN(C)C(=O)Nc2cccc3ccccc23)[C@@H](C)CN([C@H](C)CO)C(=O)c2cc(NC(=O)NC3CCCCC3)ccc2O1,-7,9,nt
C[C@H](CO)N1C[C@H](C)[C@H](CN(C)Cc2ccc3c(c2)OCO3)Oc2ccc(NC(=O)Nc3ccc(C(F)(F)F)cc3)cc2CC1=O,-35,74*,0
COc1ccc(CN(C)C[C@H]2Oc3c(NS(=O)(=O)c4ccc(F)cc4)cccc3C(=O)N([C@H](C)CO)C[C@H]2C)cc1,-3,11,nt
C[C@H](CO)N1C[C@H](C)[C@@H](CN(C)Cc2ccc(-c3ccccc3)cc2)Oc2ccc(NS(=O)(=O)c3ccccc3)cc2C1=O,nt,41*,0
